Test results published in ChEMBL document CHEMBL3421571, “N-Oxide derivatives of 3-(3-pyridyl)-2-phosphonopropanoic acids as potential inhibitors of Rab geranylgeranylation” (Bioorg Med Chem Lett, 2015).
Active and inactive are the calls of the source. The calls are words filed in the database; no cut-off is given here.

Key:
[1] = target: Geranylgeranyl transferase type I (Homo sapiens) (UniProt P49354+P53609); assay: Inhibition of GGTase 1 in human RPMI8226 cells assessed as unmodified Rap1a accumulation at 5 mM incubated for 48 hrs by immunoblot method; assay type: cell-based; settings: RPMI-8226
Outline: (§1)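 RPMI-8226 myeloma cells exposed 48 h to lovastatin (20 μM) or bisphosphonates (5 mM), untreated cells as reference. Whole-cell lysates made in RIPA buffer, membrane (detergent) fraction by Triton X-114 partitioning; immunoblotting with β-tubulin (lysate) or calnexin (detergent fraction) as loading controls. Rap1a antibody recognizes only unprenylated protein. Blots representative of two independent experiments.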

[2] = test system: RPMI-8226; assay: Inhibition of GGTase 2 in human RPMI8226 cells assessed as reduction in membrane bound Rab6 protein at 5 mM incubated for 48 hrs by immunoblot method; assay type: cell-based; outline: as §1
[3] = test system: RPMI-8226; assay: Inhibition of GGTase 2 in human RPMI8226 cells assessed as disruption of monoclonal protein trafficking by measuring accumulation of intracellular lambda light chain at 5 mM incubated for 48 hrs by ELISA; assay type: cell-based
Outline: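 RPMI-8226 cells treated 48 h with lovastatin (20 μM) or bisphosphonates (5 mM); intracellular lambda light chain quantified by ELISA, expressed as percentage of untreated control (mean + SD, n=3); unpaired two-tailed t-test against untreated cells.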

[4] = target: T1, Farnesyl pyrophosphate synthase (Homo sapiens, UniProt P14324); assay: Inhibition of recombinant FDPS (unknown origin) assessed as decrease in […] level using GPP and [14C]IPP as substrate treated with enzyme for 10 mins prior to substrate challenge for 30 mins by liquid scintillation counting analysis
T1 sequence (P14324 whole entry): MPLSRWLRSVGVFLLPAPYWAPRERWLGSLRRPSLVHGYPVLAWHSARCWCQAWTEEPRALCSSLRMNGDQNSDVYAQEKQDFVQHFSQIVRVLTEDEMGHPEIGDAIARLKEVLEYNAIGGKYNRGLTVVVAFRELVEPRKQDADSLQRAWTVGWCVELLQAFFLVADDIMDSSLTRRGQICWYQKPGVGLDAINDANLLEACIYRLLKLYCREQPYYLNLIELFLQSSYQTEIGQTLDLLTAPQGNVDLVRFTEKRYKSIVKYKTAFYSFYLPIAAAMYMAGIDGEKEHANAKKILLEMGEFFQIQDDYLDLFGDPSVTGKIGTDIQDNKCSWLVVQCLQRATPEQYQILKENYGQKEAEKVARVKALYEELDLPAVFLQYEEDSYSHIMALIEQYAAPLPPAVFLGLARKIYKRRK

[5] = Inhibition of recombinant GGTase 2 (unknown origin) using recombinant Rab1A and [3H]GGPP as substrate after 20 mins in presence of recombinant REP-2 by liquid scintillation counting analysis; set-up: species or system Homo sapiens
[6] = test system: RPMI-8226; assay: Induction of endoplasmic reticulum stress in human RPMI8226 cells assessed as increase in calnexin cleavage at 5 mM incubated for 48 hrs by immunoblot method; assay type: functional, cell-based
[7] = test system: RPMI-8226; assay: Induction of apoptosis in human RPMI8226 cells assessed as increase in PARP cleavage at 5 mM incubated for 48 hrs by immunoblot method; assay type: functional, cell-based; outline: as §1
[8] = test system: RPMI-8226; assay: Induction of apoptosis in human RPMI8226 cells assessed as increase in caspase-3 cleavage at 5 mM incubated for 48 hrs by immunoblot method; assay type: functional, cell-based; outline: as §1
[9] = test system: RPMI-8226; assay: Induction of apoptosis in human RPMI8226 cells assessed as increase in caspase-3 cleavage at 20 uM incubated for 48 hrs by immunoblot method; assay type: functional, cell-based; outline: as §1
[10] = test system: RPMI-8226; assay: Induction of apoptosis in human RPMI8226 cells assessed as increase in PARP cleavage at 20 uM incubated for 48 hrs by immunoblot method; assay type: functional, cell-based; outline: as §1

| Compound | inhibition [1] | inhibition [2] | inhibition [3] | IC50 [4] [mM] | IC50 [5] [µM] | Activity [6] | Activity [7] | Activity [8] | Activity [9] | Activity [10] |
| --- | --- | --- | --- | --- | --- | --- | --- | --- | --- | --- |
| O=C(O)C(O)(Cc1ccc[n+]([O-])c1)P(=O)(O)O (stereo unspecified) | inactive | Active | Active | 2 | 1800 | – | – | – | – | – |
| O=C(O)C(Cc1ccc[n+]([O-])c1)P(=O)(O)O (stereo unspecified) | inactive | inactive | inactive | > 2 | 800 | Active | Active | Active | – | – |
| O=C(O)C(O)(Cc1cccnc1)P(=O)(O)O (stereo unspecified) | inactive | Active | Active | 0.2 | 700 | Active | Active | Active | – | – |
| CC[C@H](C)C(=O)O[C@H]1C[C@@H](C)C=C2C=C[C@H](C)[C@H](CC[C@@H]3C[C@@H](O)CC(=O)O3)[C@H]21 | – | – | – | – | – | – | – | – | Active | Active |
| O=C(O)C(Cc1cccnc1)P(=O)(O)O (stereo unspecified) | inactive | Active | inactive | 1 | 1100 | Active | Active | Active | – | – |
